From ChEMBL document CHEMBL2384906, “Biological activity, design, synthesis and structure activity relationship of some novel derivatives of curcumin containing sulfonamides” (Eur J Med Chem, 2013)
Values after ≈ are worked out from the molar mass of the structure shown. Active and inactive are the calls of the source. The calls are words filed in the database; no cut-off is given here.

Experiments:
[1] = system: Curvularia lunata; experiment: Antifungal activity against Curvularia lunata MTCC 581 after 48 hrs; format: functional; conditions: MTCC 581, 48 h
[2] = system: HCT-116; experiment: Cytotoxicity against human HCT116 cells after 24 hrs by MTT assay; format: functional, cell-based
Method in brief: (§1)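 The MTT assay seeded 5 × 10⁴ cells per well and grew them 24 h in RPMI 1640 with compound at 2.5–200 µM. Medium without cells was the blank and adriamycin the positive control. MTT was added for 4 h at 37 °C, formazan was solubilised, and absorbance was read at 570 nm. IC50 is the concentration that cuts viability 50% against untreated cells.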

[3] = system: Salmonella typhi; experiment: Antimicrobial activity against Salmonella typhi ATCC 23564 assessed as diameter of inhibition zone at 40 uM after 24 hrs by Kirby -Baur disc diffusion method; format: functional, Salmonella enterica subsp. enterica serovar Typhi; conditions: Salmonella enterica, ATCC 23564, 24 h; read-out: DIZ
[4] = system: Aspergillus niger; experiment: Antifungal activity against Aspergillus niger MTCC 1108 assessed as zone of inhibition at 80 uM after 48 hrs by disc diffusion method; format: functional; conditions: MTCC 1108, 48 h, read-out: IZ
Method in brief: (§2)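 Spores from 4-day potato dextrose agar cultures, suspended in sterile water at 1.5 × 10⁵ CFU/mL. 0.2 mL was spread on potato dextrose agar. 5 mm filter-paper discs soaked with test compound were laid on the lawn. Incubation was 48 h at 28 °C, then the inhibition zone was measured in mm. Fluconazole was the positive control and acetone the negative control.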

[5] = system: Curvularia lunata; experiment: Antifungal activity against Curvularia lunata MTCC 581 assessed as zone of inhibition at 40 uM after 48 hrs by disc diffusion method; format: functional; conditions: MTCC 581, 48 h, read-out: IZ; method in brief: as §2
[6] = system: Trichoderma viride; experiment: Antifungal activity against Trichoderma viride MTCC 1107 after 48 hrs; format: functional; conditions: MTCC 1107, 48 h
[7] = system: Bacillus cereus; experiment: Antimicrobial activity against Bacillus cereus MTCC 7350 assessed as diameter of inhibition zone at 40 uM after 24 hrs by Kirby -Baur disc diffusion method; format: functional; conditions: MTCC 7350, 24 h, read-out: DIZ
Method in brief: (§3)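 Kirby-Bauer disc diffusion was used. Acetone stocks (160 µM) were serially doubled down to 80, 40 and 20 µM. 4 µL of each went onto 5 mm sterile paper discs, which were dried 30 min at 50 °C. Inoculum was 1.5 × 10⁸ CFU/mL diluted to 3 × 10² CFU/mL, and 50 µL was spread on Mueller-Hinton agar. After 24 h at 37 °C the inhibition-zone diameter was measured. Ciprofloxacin served as positive control.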

[8] = system: Pseudomonas aeruginosa; experiment: Antimicrobial activity against Pseudomonas aeruginosa ATCC 15499 assessed as diameter of inhibition zone at 40 uM after 24 hrs by Kirby -Baur disc diffusion method; format: functional; conditions: ATCC 15499, 24 h, read-out: DIZ; method in brief: as §3
[9] = system: Curvularia lunata; experiment: Antifungal activity against Curvularia lunata MTCC 581 assessed as zone of inhibition at 80 uM after 48 hrs by disc diffusion method; format: functional; conditions: MTCC 581, 48 h, read-out: IZ; method in brief: as §2
[10] = system: Salmonella typhi; experiment: Antimicrobial activity against Salmonella typhi ATCC 23564 assessed as diameter of inhibition zone at 20 uM after 24 hrs by Kirby -Baur disc diffusion method; format: functional, Salmonella enterica subsp. enterica serovar Typhi; conditions: Salmonella enterica, ATCC 23564, 24 h; read-out: DIZ
[11] = system: Escherichia coli; experiment: Antimicrobial activity against Escherichia coli ATCC 35218 assessed as diameter of inhibition zone at 40 uM after 24 hrs by Kirby -Baur disc diffusion method; format: functional; conditions: ATCC 35218, 24 h, read-out: DIZ; method in brief: as §3
[12] = system: Trichoderma viride; experiment: Antifungal activity against Trichoderma viride MTCC 1107 assessed as zone of inhibition at 80 uM after 48 hrs by disc diffusion method; format: functional; conditions: MTCC 1107, 48 h, read-out: IZ; method in brief: as §2
[13] = system: HeLa; experiment: Cytotoxicity against human HeLa cells after 24 hrs by MTT assay; format: functional, cell-based; method in brief: as §1
[14] = system: Salmonella typhi; experiment: Antimicrobial activity against Salmonella typhi ATCC 23564 assessed as diameter of inhibition zone at 80 uM after 24 hrs by Kirby -Baur disc diffusion method; format: functional, Salmonella enterica subsp. enterica serovar Typhi; conditions: Salmonella enterica, ATCC 23564, 24 h; read-out: DIZ
[15] = system: Pseudomonas aeruginosa; experiment: Antimicrobial activity against Pseudomonas aeruginosa ATCC 15499 assessed as diameter of inhibition zone at 20 uM after 24 hrs by Kirby -Baur disc diffusion method; format: functional; method in brief: as §3
[16] = system: Pseudomonas aeruginosa; experiment: Antimicrobial activity against Pseudomonas aeruginosa ATCC 15499 assessed as diameter of inhibition zone at 80 uM after 24 hrs by Kirby -Baur disc diffusion method; format: functional; conditions: ATCC 15499, 24 h, read-out: DIZ; method in brief: as §3
[17] = system: Salmonella typhi; experiment: Antimicrobial activity against Salmonella typhi ATCC 23564 after 24 hrs by broth micro serial dilution method; format: functional, Salmonella enterica subsp. enterica serovar Typhi; conditions: Salmonella enterica, ATCC 23564, 24 h
[18] = system: Aspergillus niger; experiment: Antifungal activity against Aspergillus niger MTCC 1108 assessed as zone of inhibition at 40 uM after 48 hrs by disc diffusion method; format: functional; conditions: MTCC 1108, 48 h, read-out: IZ; method in brief: as §2
[19] = system: Bacillus cereus; experiment: Antimicrobial activity against Bacillus cereus MTCC 7350 after 24 hrs by broth micro serial dilution method; format: functional; conditions: MTCC 7350, 24 h
Method in brief: (§4)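 This was broth microdilution in autoclaved Mueller-Hinton broth. 150 µL of compound per well was serially diluted […], and 50 µL of test organism was added. Plates were incubated 24 h at 37 °C and optical density was read.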

[20] = system: Staphylococcus aureus; experiment: Antimicrobial activity against Staphylococcus aureus ATCC 11632 after 24 hrs by broth micro serial dilution method; format: functional; conditions: ATCC 11632, 24 h; method in brief: as §4
[21] = system: Aspergillus flavus; experiment: Antifungal activity against Aspergillus flavus MTCC 1021 assessed as zone of inhibition at 20 uM after 48 hrs by disc diffusion method; format: functional; method in brief: as §2
[22] = system: Escherichia coli; experiment: Antimicrobial activity against Escherichia coli ATCC 35218 after 24 hrs by broth micro serial dilution method; format: functional; conditions: ATCC 35218, 24 h; method in brief: as §4
[23] = system: Bacillus cereus; experiment: Antimicrobial activity against Bacillus cereus MTCC 7350 assessed as diameter of inhibition zone at 20 uM after 24 hrs by Kirby -Baur disc diffusion method; format: functional; conditions: MTCC 7350, 24 h, read-out: DIZ; method in brief: as §3
[24] = system: Curvularia lunata; experiment: Antifungal activity against Curvularia lunata MTCC 581 assessed as zone of inhibition at 20 uM after 48 hrs by disc diffusion method; format: functional; conditions: MTCC 581, 48 h, read-out: IZ; method in brief: as §2
[25] = system: Aspergillus niger; experiment: Antifungal activity against Aspergillus niger MTCC 1108 assessed as zone of inhibition at 20 uM after 48 hrs by disc diffusion method; format: functional; conditions: MTCC 1108, 48 h, read-out: IZ; method in brief: as §2
[26] = system: Escherichia coli; experiment: Antimicrobial activity against Escherichia coli ATCC 35218 assessed as diameter of inhibition zone at 20 uM after 24 hrs by Kirby -Baur disc diffusion method; format: functional; conditions: ATCC 35218, 24 h, read-out: DIZ; method in brief: as §3
[27] = system: Aspergillus niger; experiment: Antifungal activity against Aspergillus niger MTCC 1108 after 48 hrs; format: functional; conditions: MTCC 1108, 48 h
[28] = system: Staphylococcus aureus; experiment: Antimicrobial activity against Staphylococcus aureus ATCC 11632 assessed as diameter of inhibition zone at 40 uM after 24 hrs by Kirby -Baur disc diffusion method; format: functional; conditions: ATCC 11632, 24 h, read-out: DIZ; method in brief: as §3
[29] = system: QG-56; experiment: Cytotoxicity against human QG56 cells after 24 hrs by MTT assay; format: functional, cell-based; method in brief: as §1
[30] = system: Trichoderma viride; experiment: Antifungal activity against Trichoderma viride MTCC 1107 assessed as zone of inhibition at 20 uM after 48 hrs by disc diffusion method; format: functional; conditions: MTCC 1107, 48 h, read-out: IZ; method in brief: as §2
[31] = system: Aspergillus flavus; experiment: Antifungal activity against Aspergillus flavus MTCC 1021 after 48 hrs; format: functional; conditions: MTCC 1021, 48 h
[32] = system: Pseudomonas aeruginosa; experiment: Antimicrobial activity against Pseudomonas aeruginosa ATCC 15499 after 24 hrs by broth micro serial dilution method; format: functional; conditions: ATCC 15499, 24 h; method in brief: as §4
[33] = system: Mus musculus; experiment: Antiinflammatory activity in mouse assessed as inhibition of carrageenan-induced increase in paw volume at 200 mg/kg administered 1 hr prior to carrageenan challenge measured after 3 hrs relative to control; format: functional
Method in brief: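 Mice were fasted 2 h and placed in groups of five. Controls received saline i.p. Phenylbutazone was given at 100 mg/kg i.p., curcumin at 200 mg/kg i.p., and derivatives at 200 mg/kg. After 1 h, 0.1 mL of 1% carrageenan in saline was injected subplantar into the right hind paw. Paw volume was followed by plethysmometer for 3 h, and % inhibition was calculated as (Vc − Vt)/Vc × 100.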

[34] = system: HepG2; experiment: Cytotoxicity against human HepG2 cells after 24 hrs by MTT assay; format: functional, cell-based; method in brief: as §1
[35] = system: Aspergillus flavus; experiment: Antifungal activity against Aspergillus flavus MTCC 1021 assessed as zone of inhibition at 40 uM after 48 hrs by disc diffusion method; format: functional; conditions: MTCC 1021, 48 h, read-out: IZ; method in brief: as §2
[36] = system: Staphylococcus aureus; experiment: Antimicrobial activity against Staphylococcus aureus ATCC 11632 assessed as diameter of inhibition zone at 80 uM after 24 hrs by Kirby -Baur disc diffusion method; format: functional; conditions: ATCC 11632, 24 h, read-out: DIZ; method in brief: as §3
[37] = system: Aspergillus flavus; experiment: Antifungal activity against Aspergillus flavus MTCC 1021 assessed as zone of inhibition at 80 uM after 48 hrs by disc diffusion method; format: functional; conditions: MTCC 1021, 48 h, read-out: IZ; method in brief: as §2
[38] = system: Bacillus cereus; experiment: Antimicrobial activity against Bacillus cereus MTCC 7350 assessed as diameter of inhibition zone at 80 uM after 24 hrs by Kirby -Baur disc diffusion method; format: functional; conditions: MTCC 7350, 24 h, read-out: DIZ; method in brief: as §3
[39] = system: Escherichia coli; experiment: Antimicrobial activity against Escherichia coli ATCC 35218 assessed as diameter of inhibition zone at 80 uM after 24 hrs by Kirby -Baur disc diffusion method; format: functional; conditions: ATCC 35218, 24 h, read-out: DIZ; method in brief: as §3
[40] = system: Trichoderma viride; experiment: Antifungal activity against Trichoderma viride MTCC 1107 assessed as zone of inhibition at 40 uM after 48 hrs by disc diffusion method; format: functional; conditions: MTCC 1107, 48 h, read-out: IZ; method in brief: as §2
[41] = system: Staphylococcus aureus; experiment: Antimicrobial activity against Staphylococcus aureus ATCC 11632 assessed as diameter of inhibition zone at 20 uM after 24 hrs by Kirby -Baur disc diffusion method; format: functional; conditions: ATCC 11632, 24 h, read-out: DIZ; method in brief: as §3

## COc1ccc(NS(=O)(=O)c2ccc(/N=C(/C=C(O)/C=C/c3ccc(O)c(OC)c3)\C=C\c3ccc(O)c(OC)c3)cc2)nn1
[1]
  MIC: 20 µM (≈ 12.6 µg/mL)
[2]
  IC50: 25 µM
[3]
  zone of inhibition at 40 µM: 16 mm
[4]
  zone of inhibition at 80 µM: 14 mm
[5]
  zone of inhibition at 40 µM: 15 mm
[6]
  MIC: 20 µM (≈ 12.6 µg/mL)
[7]
  zone of inhibition at 40 µM: 11 mm
[8]
  zone of inhibition at 40 µM: 10 mm
[9]
  zone of inhibition at 80 µM: 18 mm
[10]
  zone of inhibition at 20 µM: 13 mm
[11]
  zone of inhibition at 40 µM: 18 mm
[12]
  zone of inhibition at 80 µM: 19 mm
[13]
  IC50: 50 µM
[14]
  zone of inhibition at 80 µM: 19 mm
[15]
  diameter of the inhibition zone (DIZ): inactive
[16]
  zone of inhibition at 80 µM: 14 mm
[17]
  MIC: 20 µM (≈ 12.6 µg/mL)
[18]
  zone of inhibition at 40 µM: 14 mm
[19]
  MIC: 20 µM (≈ 12.6 µg/mL)
[20]
  MIC: 20 µM (≈ 12.6 µg/mL)
[21]
  inhibition zone (IZ): inactive
[22]
  MIC: 20 µM (≈ 12.6 µg/mL)
[23]
  zone of inhibition at 20 µM: 9 mm
[24]
  zone of inhibition at 20 µM: 12 mm
[25]
  zone of inhibition at 20 µM: 10 mm
[26]
  zone of inhibition at 20 µM: 16 mm
[27]
  MIC: 40 µM (≈ 25.2 µg/mL)
[28]
  zone of inhibition at 40 µM: 14 mm
[29]
  IC50: 25 µM
[30]
  zone of inhibition at 20 µM: 12 mm
[31]
  MIC: > 80 µM
[32]
  MIC: 20 µM (≈ 12.6 µg/mL)
[33]
  inhibition in vivo at 200 mg/kg: 35.4%
[34]
  IC50: 25 µM
[35]
  zone of inhibition at 40 µM: 9 mm
[36]
  zone of inhibition at 80 µM: 17 mm
[37]
  zone of inhibition at 80 µM: 10 mm
[38]
  zone of inhibition at 80 µM: 14 mm
[39]
  zone of inhibition at 80 µM: 21 mm
[40]
  zone of inhibition at 40 µM: 16 mm
[41]
  zone of inhibition at 20 µM: 9 mm
